Measurements reported in ChEMBL document CHEMBL3414458, “Discovery of novel 2,5-dioxoimidazolidine-based P2X(7) receptor antagonists as constrained analogues of KN62” (J Med Chem, 2015).
Activity calls are given as the source filed them. The rule behind the calls is not given here.

How the values were obtained:
P2X purinoceptor 7 [1] = target: T1, P2X purinoceptor 7 (Homo sapiens, UniProt Q99572); assay: Antagonist activity at recombinant human P2X7 receptor expressed in HEK293 cells assessed as inhibition of BzATP-induced intracellular ethidium bromide uptake after 2 hrs by fluorescence assay; type: cell-based
T1 sequence (Q99572 whole entry): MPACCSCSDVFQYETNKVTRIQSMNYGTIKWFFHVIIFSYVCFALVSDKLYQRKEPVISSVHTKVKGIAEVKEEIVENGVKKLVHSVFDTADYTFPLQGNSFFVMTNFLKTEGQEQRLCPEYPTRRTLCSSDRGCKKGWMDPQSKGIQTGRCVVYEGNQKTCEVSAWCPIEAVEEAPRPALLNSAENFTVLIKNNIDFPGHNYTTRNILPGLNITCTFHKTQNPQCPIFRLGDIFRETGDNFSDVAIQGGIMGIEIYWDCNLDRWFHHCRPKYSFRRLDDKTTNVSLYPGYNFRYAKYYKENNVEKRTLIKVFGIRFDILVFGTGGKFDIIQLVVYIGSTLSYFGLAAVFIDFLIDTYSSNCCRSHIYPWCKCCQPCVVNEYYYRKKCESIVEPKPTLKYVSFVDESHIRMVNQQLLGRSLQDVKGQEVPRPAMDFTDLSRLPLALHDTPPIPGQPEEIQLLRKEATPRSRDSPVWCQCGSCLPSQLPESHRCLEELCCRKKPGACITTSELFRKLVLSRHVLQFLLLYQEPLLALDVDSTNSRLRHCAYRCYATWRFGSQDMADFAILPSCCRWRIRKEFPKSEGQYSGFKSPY
How it was run: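 Human HEK293 cells stably expressing recombinant human P2X7; ethidium accumulation stimulated by BzATP was measured.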

P2X purinoceptor 7 [2] = target: T1, P2X purinoceptor 7; assay: Antagonist activity at P2X7 receptor in LPS/IFN-gamma-differentiated human THP1 cells assessed as inhibition of BzATP-induced IL-1beta release preincubated for 30 mins followed by BzATP induction measured after 30 mins by ELISA; type: cell-based, THP-1
How it was run: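 Human THP-1 monocytes, LPS-primed, stimulated with BzATP; IL-1β release measured by ELISA. Active compounds were screened at 1 µM, and full concentration-response curves were run to obtain IC50.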

[3] = target: T2, P2X purinoceptor 7 (Homo sapiens) (UniProt Q99572); assay: Antagonist activity at P2X7 receptor in LPS/IFN-gamma-differentiated human THP1 cells assessed as inhibition of BzATP-induced IL-1beta release at 1 uM preincubated for 30 mins followed by BzATP induction measured after 30 mins by ELISA relative to control; type: cell-based; settings: THP-1
T2 sequence (whole entry): T1 sequence (Q99572 whole entry)
How it was run: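 LPS-primed THP-1 human monocytes were stimulated with BzATP, and IL-1β release was measured by ELISA. Test compound was given at a single concentration of 1 µM, and results are expressed as percent inhibition of BzATP-induced IL-1β release.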

[4] = target: T2, P2X purinoceptor 7 (Homo sapiens); assay: Antagonist activity at recombinant human P2X7 receptor expressed in HEK293 cells assessed as inhibition of BzATP-induced intracellular ethidium bromide uptake at 10 uM after 2 hrs by fluorescence assay; type: cell-based

Compound	IC50 (P2X purinoceptor 7 [1])	IC50 (P2X purinoceptor 7 [2])	inhibition [3]	inhibition [4]
CN1C(=O)C(Cc2ccc(OS(=O)(=O)c3cccc4cnccc34)cc2)N(C2CCN(C(=O)c3ccc(Cl)c(C(F)(F)F)c3)CC2)C1=O (racemic)	0.542 µM			
O=C1NC(=O)N(C2CCN(C(=O)c3ccc(Cl)cc3F)CC2)C1Cc1ccc(OS(=O)(=O)c2cccc3cnccc23)cc1 (racemic)	0.423 µM	0.253 µM		
CC(C)(C)OC(=O)N1CCC(CN2C(=O)C(Cc3ccc(OS(=O)(=O)c4cccc5cnccc45)cc3)N(Cc3cccc4cnccc34)C2=O)CC1 (racemic)	12 µM		50%	
CN([C@@H](Cc1ccc(OS(=O)(=O)c2cccc3cnccc23)cc1)C(=O)N1CCN(c2ccccc2)CC1)S(=O)(=O)c1cccc2cnccc12		0.143 µM		
O=C1NC(=O)N(Cc2cccc3cnccc23)C1Cc1ccc(OS(=O)(=O)c2cccc3cnccc23)cc1 (racemic)	3.82 µM		38%	
O=C1NC(=O)N(C2CCN(C(=O)CC3CC4CCC3C4)CC2)C1Cc1ccc(OS(=O)(=O)c2cccc3cnccc23)cc1 (racemic)	0.109 µM	0.029 µM	> 95%	
CC(C)N1C(=O)C(Cc2ccc(OS(=O)(=O)c3cccc4cnccc34)cc2)N(C2CCN(C(=O)c3ccc(Cl)c(C(F)(F)F)c3)CC2)C1=O (racemic)	3.24 µM			
CC(C)(C)C(=O)N1CCC(N2C(=O)NC(=O)C2Cc2ccc(OS(=O)(=O)c3cccc4cnccc34)cc2)CC1 (racemic)	5.65 µM		49%	
O=C1NC(=O)N(C2CCN(C(=O)c3ccc(F)c(F)c3)CC2)C1Cc1ccc(OS(=O)(=O)c2cccc3cnccc23)cc1 (racemic)	0.217 µM	0.081 µM		
O=C1NC(=O)N(CCC2CCN(Cc3ccccc3)CC2)C1Cc1ccc(OS(=O)(=O)c2cccc3cnccc23)cc1 (racemic)	5.73 µM			
O=C1N[C@@H](Cc2ccc(OS(=O)(=O)c3cccc4cnccc34)cc2)C(=O)N1Cc1cccc2cnccc12	12.2 µM		52%	
CC(C)C(=O)N1CCC(N2C(=O)NC(=O)C2Cc2ccc(OS(=O)(=O)c3cccc4cnccc34)cc2)CC1 (racemic)	7.22 µM		33%	
CC(C)(C)OC(=O)N1CCC(CN2C(=O)N[C@@H](Cc3ccc(OS(=O)(=O)c4cccc5cnccc45)cc3)C2=O)CC1	7.72 µM		45%	
O=C1NC(=O)[C@H](Cc2ccc(OS(=O)(=O)c3cccc4cnccc34)cc2)N1				inactive
O=C1NC(=O)N(C2CCN(C(=O)c3ccc(Cl)c(Cl)c3)CC2)C1Cc1ccc(OS(=O)(=O)c2cccc3cnccc23)cc1 (racemic)	0.073 µM	0.072 µM		
COc1ccc(C(=O)N2CCC(N3C(=O)NC(=O)C3Cc3ccc(OS(=O)(=O)c4cccc5cnccc45)cc3)CC2)cc1OC (racemic)	3.76 µM		52%	
O=C1NC(=O)N(C2CCN(C(=O)C34CC5CC(CC(C5)C3)C4)CC2)C1Cc1ccc(OS(=O)(=O)c2cccc3cnccc23)cc1 (racemic)	0.023 µM	0.014 µM		
O=C1NC(=O)N(C2CCN(Cc3ccccc3)CC2)C1Cc1ccc(OS(=O)(=O)c2cccc3cnccc23)cc1 (racemic)	1.62 µM			
O=C1NC(=O)N(C2CCN(C(=O)C34CC5CC(CC(C5)C3)C4)CC2)C1c1ccc(OS(=O)(=O)c2cccc3cnccc23)cc1 (racemic)				48%
CC(C)(C)OC(=O)N1CCC(N2C(=O)NC(=O)C2Cc2ccc(OS(=O)(=O)c3cccc4cnccc34)cc2)CC1 (racemic)	0.355 µM		59%	
O=C1NC(=O)N(C2CCN(C(=O)c3ccc(Cl)cc3)CC2)C1Cc1ccc(OS(=O)(=O)c2cccc3cnccc23)cc1 (racemic)	0.133 µM	0.192 µM		
CCCC(=O)N1CCC(N2C(=O)NC(=O)C2Cc2ccc(OS(=O)(=O)c3cccc4cnccc34)cc2)CC1 (racemic)	8.77 µM		37%	
O=C1NC(=O)N(C2CCN(C(=O)C3CCCCC3)CC2)C1Cc1ccc(OS(=O)(=O)c2cccc3cnccc23)cc1 (racemic)	0.133 µM	0.08 µM		
O=C1NC(=O)N(C2CCN(C(=O)c3ccc(F)cc3)CC2)C1Cc1ccc(OS(=O)(=O)c2cccc3cnccc23)cc1 (racemic)	0.913 µM			
O=C1C(Cc2ccc(OS(=O)(=O)c3cccc4cnccc34)cc2)N(CC2CCN(Cc3ccccc3)CC2)C(=O)N1Cc1cccc2cnccc12 (racemic)	8.96 µM		42%	
O=C1NC(=O)N(C2CCN(C(=O)c3ccccc3Cl)CC2)C1Cc1ccc(OS(=O)(=O)c2cccc3cnccc23)cc1 (racemic)	0.666 µM		68%	
O=C1NC(=O)N(C2CCN(C(=O)c3ccc(Cl)c(C(F)(F)F)c3)CC2)C1Cc1ccc(OS(=O)(=O)c2cccc3cnccc23)cc1 (stereo in doubt; (+)-21w)	0.168 µM	0.098 µM		
O=C1NC(=O)N(CCC2CCN(C(=O)c3ccccc3)CC2)C1Cc1ccc(OS(=O)(=O)c2cccc3cnccc23)cc1 (racemic)	4.99 µM		33%	
O=C1NC(=O)N(CC2CCN(Cc3ccccc3)CC2)C1Cc1ccc(OS(=O)(=O)c2cccc3cnccc23)cc1 (racemic)	1.82 µM		52%	
O=C1NC(=O)N(C2CCN(CC34CC5CC(CC(C5)C3)C4)CC2)C1Cc1ccc(OS(=O)(=O)c2cccc3cnccc23)cc1 (racemic)	2.29 µM		49%	

Second part, the compound after the results:

IC50 (P2X purinoceptor 7 [1])	IC50 (P2X purinoceptor 7 [2])	inhibition [3]	inhibition [4]	Compound
0.054 µM	0.009 µM			O=C1NC(=O)N(C2CCN(C(=O)c3ccc(Cl)c(C(F)(F)F)c3)CC2)C1Cc1ccc(OS(=O)(=O)c2cccc3cnccc23)cc1 (single isomer, unassigned; (-))
0.099 µM	0.081 µM			CC12CC3CC(C)(C1)CC(C(=O)N1CCC(N4C(=O)NC(=O)C4Cc4ccc(OS(=O)(=O)c5cccc6cnccc56)cc4)CC1)(C3)C2 (racemic)
0.069 µM	0.049 µM	> 95%		O=C1NC(=O)N(C2CCN(C(=O)C34CC5CC(CC3C5)C4)CC2)C1Cc1ccc(OS(=O)(=O)c2cccc3cnccc23)cc1 (racemic)
0.574 µM		60%		O=C1NC(=O)N(C2CCN(C(=O)c3ccccc3)CC2)C1Cc1ccc(OS(=O)(=O)c2cccc3cnccc23)cc1 (racemic)
11.7 µM		48%		CCC(=O)N1CCC(N2C(=O)NC(=O)C2Cc2ccc(OS(=O)(=O)c3cccc4cnccc34)cc2)CC1 (racemic)
			46%	O=C1NC(=O)N(C2CCN(C(=O)CC34CC5CC(CC(C5)C3)C4)CC2)C1c1ccc(OS(=O)(=O)c2cccc3cnccc23)cc1 (racemic)
0.22 µM	0.313 µM			O=C1NC(=O)N(C2CCN(C(=O)c3cccc(Cl)c3)CC2)C1Cc1ccc(OS(=O)(=O)c2cccc3cnccc23)cc1 (racemic)
			inactive	O=C1NC(=O)N(C2CCNCC2)C1Cc1ccc(OS(=O)(=O)c2cccc3cnccc23)cc1 (racemic)
0.789 µM		59%		O=C1NC(=O)N(CC2CCN(C(=O)c3ccccc3)CC2)C1Cc1ccc(OS(=O)(=O)c2cccc3cnccc23)cc1 (racemic)
4.88 µM		45%		CC(C)CC(=O)N1CCC(N2C(=O)NC(=O)C2Cc2ccc(OS(=O)(=O)c3cccc4cnccc34)cc2)CC1 (racemic)
0.084 µM	0.015 µM	> 95%		O=C1NC(=O)N(C2CCN(C(=O)CC34CC5CC(CC(C5)C3)C4)CC2)C1Cc1ccc(OS(=O)(=O)c2cccc3cnccc23)cc1 (racemic)
0.885 µM		60%		CC(C)(C)OC(=O)N1CCC(CN2C(=O)NC(=O)C2Cc2ccc(OS(=O)(=O)c3cccc4cnccc34)cc2)CC1 (racemic)
0.847 µM				CCN1C(=O)C(Cc2ccc(OS(=O)(=O)c3cccc4cnccc34)cc2)N(C2CCN(C(=O)c3ccc(Cl)c(C(F)(F)F)c3)CC2)C1=O (racemic)
1.01 µM		54%		CC(C)(C)OC(=O)N1CCC(CCN2C(=O)NC(=O)C2Cc2ccc(OS(=O)(=O)c3cccc4cnccc34)cc2)CC1 (racemic)
1.97 µM		44%		CC(C)(C)OC(=O)N1CCC(CN2C(=O)N(Cc3cccc4cnccc34)C(=O)C2Cc2ccc(OS(=O)(=O)c3cccc4cnccc34)cc2)CC1 (racemic)
0.03 µM	0.027 µM	> 95%		O=C1NC(=O)N(C2CCN(C(=O)C34CC5CC(CC(Br)(C5)C3)C4)CC2)C1Cc1ccc(OS(=O)(=O)c2cccc3cnccc23)cc1 (racemic)
1.67 µM				CCCN1C(=O)C(Cc2ccc(OS(=O)(=O)c3cccc4cnccc34)cc2)N(C2CCN(C(=O)c3ccc(Cl)c(C(F)(F)F)c3)CC2)C1=O (racemic)
